Results from different studies.
Protocols differ between the studies behind these lines.
Target: Serine/threonine-protein kinase Sgk3 (SGK3, Homo sapiens, UniProt Q96BR1)
One construct used (Q96BR1 1-496): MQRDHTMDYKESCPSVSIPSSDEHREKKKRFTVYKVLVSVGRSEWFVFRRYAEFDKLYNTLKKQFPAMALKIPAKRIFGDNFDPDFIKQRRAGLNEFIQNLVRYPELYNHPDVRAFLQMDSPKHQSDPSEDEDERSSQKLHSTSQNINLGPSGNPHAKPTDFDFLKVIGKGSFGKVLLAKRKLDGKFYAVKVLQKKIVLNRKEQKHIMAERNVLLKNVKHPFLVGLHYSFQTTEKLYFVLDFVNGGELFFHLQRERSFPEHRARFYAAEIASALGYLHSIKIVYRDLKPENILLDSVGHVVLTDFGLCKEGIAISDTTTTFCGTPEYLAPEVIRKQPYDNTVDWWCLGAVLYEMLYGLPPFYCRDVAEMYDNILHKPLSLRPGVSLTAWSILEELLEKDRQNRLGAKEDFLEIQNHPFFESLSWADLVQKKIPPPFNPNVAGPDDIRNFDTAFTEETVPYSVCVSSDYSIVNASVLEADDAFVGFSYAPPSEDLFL

For CS(=O)(=O)N1CCCC(NC(=O)[C@H](CCC2CCCCC2)NC(=O)c2ccc(CNC(=O)c3cnc4ccccn34)cc2)C1 (stereo partly drawn), the remaining binding was 74% (cell-free assay; competition with immobilised ligand; 0.1 µM).
The inhibition of c1ccc(CNc2nc(N3CCOc4ccccc43)nc3c2CCCC3)cc1 is reported as -9% (target engagement in cells; inhibitor; chemoproteomics; 20 mM).
CCCOc1ccc(OC)c(F)c1C(=O)c1ccc(C(=O)N[C@@H]2CNC[C@H]2NC(=O)c2ccc3[nH]ncc3c2)cc1 has a remaining activity of 23% (enzyme activity; inhibitor; 10 µM).
With CCN(CC)CCNC(=O)c1c(C)[nH]c(/C=C2\C(=O)Nc3ccc(F)cc32)c1C the remaining signal was 101% (cell-free assay; 0.5 µM).
For CC/C(=N\NC(=O)NCc1cccc(O)c1)c1ccc(O)c(C)c1O, the inhibition was 83.9% (enzyme activity; inhibitor; 0.1 µM).
CCOc1cc(-c2nncn2C)ccc1Nc1ncc2cc(C)nc(NCC(C)(C)C)c2n1 has an inhibition of less than 15% (enzyme activity; inhibitor; FRET; 1 µM).
The remaining signal of Oc1cccc(-c2nc(N3CCOCC3)c3oc4ncccc4c3n2)c1 is reported as 95.8% (cell-free assay; 0.5 µM).
O=C1CCc2cc(Nc3cc(OC4CCOCC4)c([N+](=O)[O-])cc3Cl)ccc2N1 has a remaining binding of 100% (cell-free assay; competition with immobilised ligand; 1 µM).
The inhibition of COc1cc2ncnc(Nc3ccc(Oc4ccccc4)cc3C)c2cc1OC is reported as 0% (enzyme activity; inhibitor; 1 µM).
CNc1cccc2cc(C(=O)Nc3ccc(C(=O)O)cc3)c(=O)[nH]c12 gave an inhibition of -2.1% (enzyme activity; inhibitor; 10 µM).
Cn1nc(C(=O)NCc2ccc(C(=O)O)cc2)cc1-c1ccc2[nH]ccc2c1 gave a remaining binding of 96% (cell-free assay; competition with immobilised ligand; 0.1 µM).
The remaining signal of O=C1Nc2ccc(Cl)cc2C1=Cc1cc(Cl)c(O)c(Cl)c1 is reported as 98.6% (cell-free assay; 0.5 µM).
The remaining binding of Cc1nc(C2CCN(C(=O)c3ccc(OC(F)(F)F)cc3N)CC2)c2ncc(N3CCN(C)CC3)cc2n1 is reported as 93% (cell-free assay; competition with immobilised ligand; 1 µM).
The inhibition of CN1CC(Oc2cnc(C#N)cc2-c2ccn3nc(NC(=O)C4CC4)cc3c2)C1 is reported as -3% (enzyme activity; inhibitor; 1 µM).
For Cc1cc(NC(=O)c2cccc3cc(-c4cccc5[nH]nc(N)c45)ccc23)ccc1F, the activity vs control was 106% (enzyme activity; inhibitor; 0.1 µM).
CCc1ccccc1C(=O)Nc1n[nH]c2c(C)c(F)c(C3C(C#N)=C(C)N(C)C(C)=C3C#N)cc12 has a remaining binding of 91% (cell-free assay; competition with immobilised ligand; 1 µM).
For CNC(=O)c1cc(Oc2ccc(NC(=O)Nc3ccc(Cl)c(C(F)(F)F)c3)cc2)ccn1, the inhibition was 11% (enzyme activity; inhibitor; 10 µM).
The remaining signal of Nc1ncnc2occ(-c3ccc(NC(=O)Nc4cc(C(F)(F)F)ccc4F)cc3)c12 is reported as 6.6% (cell-free assay; inhibitor; 20 µM).
O=C(Nc1cccnn1)N1CC(C/C=C/c2cncc(Oc3ccc(C(F)(F)F)cn3)n2)C1 gave a remaining binding of 87% (cell-free assay; competition with immobilised ligand; 1 µM).
For CC(C)(O)[C@H]1CC[C@H](Nc2ccc3ncc(-c4cccc(C(F)(F)F)c4)n3n2)CC1, the remaining activity was 95.8% (enzyme activity; inhibitor; 1 µM).
With CCS(=O)(=O)c1cc2cc(C[C@@](O)(CC(C)(C)c3ccc(F)cc3C(N)=O)C(F)(F)F)[nH]c2cn1 the remaining binding was 79% (cell-free assay; competition with immobilised ligand; 1 µM).
For Cc1sc(C(=O)NC2COC2)cc1-n1cc(NC(=O)Nc2c(F)cccc2Cl)cn1, the remaining activity was 90.1% (enzyme activity; inhibitor; 10 µM).
O=C1NC(=O)c2cc(Nc3ccc(F)cc3)c(Nc3ccc(F)cc3)cc21 gave a remaining signal of 102% (cell-free assay; 0.5 µM).
For Cc1ccc(Nc2nccc(N(C)c3ccc4c(C)n(C)nc4c3)n2)cc1S(N)(=O)=O, the inhibition was 10% (enzyme activity; inhibitor; 0.3 µM).
